Compounds with a hit are over-represented: about 2.6% of the library has one in this group of screens.
MDM2 E3 inh: inhibitors of human Mdm2 E3 ubiquitin ligase; Q00987; cell-based MDM2 ubiquitination luciferase reporter, 2 h; 0 = plate control, 100 = twice control, blank-subtracted; signal enhancement, % at 5 µM; 0.11% of 210,000 active; AID 1230;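 active = signal enhancement of 30% or more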;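 note: luminescence tracks abundance of the self-degrading MDM2-luciferase fusion protein; higher signal means inhibition of MDM2 E3 ligase activity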
Target sequence (Q00987 whole entry, looked up, the tested form may be a part): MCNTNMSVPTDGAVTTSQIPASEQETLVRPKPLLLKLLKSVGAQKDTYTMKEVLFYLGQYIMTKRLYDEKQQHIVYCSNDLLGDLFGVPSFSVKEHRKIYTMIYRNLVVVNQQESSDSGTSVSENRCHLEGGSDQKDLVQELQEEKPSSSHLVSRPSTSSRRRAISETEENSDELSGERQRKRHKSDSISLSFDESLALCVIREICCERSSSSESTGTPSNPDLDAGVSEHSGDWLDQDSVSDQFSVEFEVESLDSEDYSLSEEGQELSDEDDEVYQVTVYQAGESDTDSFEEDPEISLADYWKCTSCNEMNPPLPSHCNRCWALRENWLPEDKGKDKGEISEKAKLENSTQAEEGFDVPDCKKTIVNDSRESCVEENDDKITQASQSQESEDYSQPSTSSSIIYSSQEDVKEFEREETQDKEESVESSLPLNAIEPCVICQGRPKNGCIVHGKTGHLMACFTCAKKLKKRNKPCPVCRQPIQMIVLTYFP
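Assay system: stable mammalian line carrying autodegrading MDM2–luciferase fusion reporter; amount: 2000 cells seeded into each well; buffer or medium: DMEM; benchmarks: plate control and blank wells; signal: luciferase luminescence; timing: 2 h compound exposure at 37 °C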
HSV replic up: HSV replication enhancement | 0.005% of 220,000 active | HSV replication augmentation in cells, fold increase | AID 1956 | maximum fold increase; in the data active = maximum fold increase above about 1.5; inconclusive = no clear call, values can overlap the other calls; tested in PC3 cells
Hsp70 activator: transcriptional activators of Hsp70; HeLa Hsp70 promoter luciferase reporter, luminescence; scaled: vehicle 0, proteasome-inhibitor control 100%; activation, % at 10 µM; 0.04% of 200,000 active; AID 1203;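 active = activation above the mean across all tested compounds plus 3 SD, cutoff set per campaign, cut at about 5.5% in these data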
HSF-1 act: increases HSF-1 driven luciferase reporter signal | NIH3T3-HGL HSF-1 luciferase reporter, MG132, 8 h; 100% = twice DMSO control signal | activation, % at 9 µM | 1.7% of 300,000 active;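 active = mean replicate activation of at least 50% with a set share of replicates each reaching 50%; inconclusive = only one of those two conditions met; inactive = mean below 50% and too few replicates reaching it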
HSF1 inh: HSF1 inhibition; AID 2098; 0.77% of 300,000 active; NIH3T3-HGL HSE-luciferase, MG132-induced, luminescence 8 h; active compounds read low; activity change, negative = inhibition, % at 7.5 µM (by protocol);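 active = more than half of replicate wells show activity change below -50%, luminescence cut by over half; inconclusive = some wells, but at most half, below -50%; inactive = no replicate well below -50%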;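 note: luciferase reports HSF-1 transcriptional activity via heat shock element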
Rad51 HR inh: blocks human Rad51 in homologous recombination | Q06609 | hRad51 DNA strand exchange, fluorescence dequenching | inhibition, % at 10 µM | 0.085% of 200,000 active;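 active = inhibition above 40% at the single screening dose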
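Material: human Rad51–ssDNA filaments; Probe or stimulus: labelled 47-mer dsDNA for strand exchange; Doses: single 10 µM dose; Incubation: 37 °C 15-min filament assembly, 30-min compound preincubation, 15-min exchange; Technique: FRET fluorescence dequenching, excitation 485 nm, emission 520 nm; Measure: Fluorescence-based percent inhibition, control- and blank-normalised; Benchmarks: plate control and blank wells.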
Hits are given with their value; . = inactive; ? = inconclusive; / = no result given.

SMILES	MDM2 E3 inh	HSV replic up	Hsp70 activator	HSF-1 act	HSF1 inh	Rad51 HR inh
Cc1nccn1C(c1ccccc1)c1ccccc1	/	/	/	.	.	/
CCCc1ccc(-c2cc(C(=O)NCCc3ccc(S(N)(=O)=O)cc3)c3ccccc3n2)cc1	.	.	.	85	.	.
Cc1scc(C(=O)NCc2ccco2)c1-c1ccccc1	.	.	.	63.5	.	.
CCn1c(Cn2nnc(-c3ccccc3)n2)nnc1SCC(=O)Nc1cccc(C)c1C	.	.	.	76	.	.
O=C(NCc1ccccc1F)c1ccc2c(c1)OCO2	.	.	.	.	.	.
C/C(=N\NC(=O)c1cccs1)c1ccc(C(=O)O)s1	/	/	/	.	.	/
CCOc1ccc(NC(=O)c2cc3ccccc3cc2OC)cc1	/	/	/	75	.	/
O=S(=O)(Nc1cccc2cccnc12)c1ccc(S(=O)(=O)N2CCCC2)cc1	.	.	.	189	.	.
O=Cc1ccc(-c2cccc(C(=O)O)c2)o1	.	.	.	.	.	.
COc1ccc(CNS(=O)(=O)c2cc(CN3C(=O)c4cccnc4C3=O)ccc2OC)cc1	/	/	/	61	.	/
Cc1ccc(C(=O)Nc2ncc(Cc3ccc(F)cc3)s2)o1	.	/	.	68.1	.	/
Cc1ccc(S(=O)(=O)N(C)c2ccccc2C(=O)Nc2c(F)cccc2F)cc1	/	/	/	.	.	/
COc1ccc(/C=N/Nc2nnc(C)n2N)cc1OC	.	.	.	.	.	.
O=C(NCC(=O)N(c1cccc(F)c1)C(C(=O)NC1CCCC1)c1ccncc1)c1ccco1 (stereo not drawn)	/	/	/	54	.	/
Cc1nn(-c2ccccc2)c(Cl)c1C(=O)N1CCN(c2ncnc3c2cnn3-c2ccccc2)CC1	.	.	.	.	-77	.
Cc1[nH]n(-c2ccccc2)c(=O)c1C=NCCc1ccccc1	.	.	.	89.8	.	.
Cc1ccc(Nc2nc3ccccc3s2)c(C)c1	.	.	.	66	.	.
Cc1ccc(/C=C2/CCc3c([nH]c4ccccc34)C2=O)cc1	.	/	.	.	.	/
O=[N+]([O-])c1ncccc1OCc1ccc(Cl)c(Cl)c1	/	/	/	.	.	/
O=C(c1nn2c(C(F)(F)F)cc(-c3ccccc3)nc2c1Cl)N1CCN2CCCC2C1 (stereo not drawn)	/	/	/	.	.	/
Cc1[nH]c2ccc(F)cc2c1CCN(Cc1cccnc1)C(=S)Nc1ccccc1	.	.	.	.	.	.
O=C(Nc1ccc2c(c1)OCCO2)c1ccc(Cl)cc1Cl	/	/	/	?	.	/
COc1ccc(CN(CC(=O)NCc2ccccc2)C(=O)CCC(=O)Nc2ccccn2)cc1	/	/	/	.	.	/
COc1cccc(N=Nc2ccc3ccccc3c2O)c1	/	/	/	.	-62	/
CCC(C)(C)c1ccc(OC(=O)c2cccnc2Cl)cc1	/	/	/	59	.	/
SMILES	MDM2 E3 inh	HSV replic up	Hsp70 activator	HSF-1 act	HSF1 inh	Rad51 HR inh
COc1ccc(S(=O)(=O)Nc2ccccc2C(F)(F)F)cc1	.	.	.	?	.	.
COc1ccccc1-c1cc(C(F)(F)F)nc(S(=O)(=O)CCCC(=O)Nc2cc(C)on2)n1	.	.	.	.	.	.
NNC(=O)c1nn(-c2ccccc2)cc1O	.	.	.	.	-56	.
CC(=O)Cn1cnc2c(cnn2-c2ccc(C)c(C)c2)c1=O	/	/	/	59.0	.	/
CCCCCOCC1CC(C/C(C)=N/Nc2nc(-c3ccccc3)cs2)C(=O)O1 (stereo not drawn)	.	.	.	.	.	62
COc1cccc(OC)c1OCCNCC1COc2ccccc2O1 (stereo not drawn)	/	.	/	52.9	.	.
O=C(c1ccco1)c1coc2c1cc(O)c1ccccc12	.	.	.	68	.	.
O=C(NN=C1CCCCCCCCCCC1)c1ccccc1F	.	.	.	.	-55	.
O=S(=O)(c1ccccc1)n1c(C(O)c2ccccn2)cc2ccccc21 (stereo not drawn)	.	.	.	.	.	.
Cc1ccc(C)c(N2N=C(C(=O)N(CC(C)C)c3c(N)n(Cc4ccccc4)c(=O)[nH]c3=O)CCC2=O)c1	/	/	/	.	.	/
CC(=O)Nc1ccc(SCC(=O)c2cc(C)n(-c3ccccc3)c2C)cc1	.	.	.	.	-67.5	.
O=C(Nc1cccc(-c2cn3ccccc3n2)c1)c1cccc(Cl)c1	.	.	.	.	.	.
Cc1ccc(NC(=O)COc2ccccc2C=O)cc1Cl	.	.	.	79.7	.	/
CCC(C)Sc1cccc(-c2nc3cc(C)ccn3c2NCc2ccccc2)c1 (stereo not drawn)	/	/	/	.	.	/
COc1ccc(N2CC(C(=O)Nc3cc(C)ccn3)CC2=O)cc1 (stereo not drawn)	.	.	/	.	.	.
Cc1cccc(CS(=O)(=O)c2ncc(Cl)c(C(=O)Nc3c(C)cccc3C)n2)c1	/	/	/	481.7	.	/
O=C(NC1CCCC1)c1cc(-c2cccc(Cl)c2)on1	/	/	/	.	.	/
CCc1ccc(C(=O)NC2CCCCC2)s1	.	.	.	54.0	.	.
O=C(N/C(=C/c1ccc(Br)cc1)C(=O)N1CCCCC1)c1ccccc1F	/	/	/	.	.	/
Cc1ccc(S(=O)(=O)c2ccc(Cl)cc2)cc1S(=O)(=O)N(C)CC(=O)O	.	.	.	.	.	.
O=[N+]([O-])c1c(NCCCO)cc(Sc2nc3ccccc3s2)c2nonc12	.	/	.	272	.	/
O=C(Nc1nc(-c2nc3ccccc3s2)cs1)C1CC1	.	.	.	67.3	.	.
O=c1[nH]c2ccccc2n2cnnc12	.	.	.	.	-82.6	.
COc1ccccc1-c1cc(C(F)(F)F)nc(S(=O)(=O)CCCC(=O)N2CCCCC2C)n1 (stereo not drawn)	.	.	.	78.8	.	.
Cc1cccc(NC(=O)CSc2nnc(NC(=O)CN3CCCCC3)s2)c1	.	.	.	.	.	.
SMILES	MDM2 E3 inh	HSV replic up	Hsp70 activator	HSF-1 act	HSF1 inh	Rad51 HR inh
C=C1CCC[C@]2(C)C[C@H]3OC(=O)C(CN4CC(C)OC(C)C4)[C@H]3C[C@@H]12 (stereo partly drawn)	/	/	/	.	.	/
CC(=O)[C@]1(O)Cc2c(O)c3c(c(O)c2[C@@H](O[C@H]2C[C@H](N)[C@H](O)[C@H](C)O2)C1)C(=O)c1ccccc1C3=O	/	/	/	.	-79.0	.
O=c1[nH]c(Cc2ccccc2)nc2scc(-c3ccccc3)c12	.	.	.	.	.	.
CCOc1ccccc1NC(=O)CCS(=O)(=O)c1cccs1	/	/	/	.	-89.3	/
Fc1ccccc1Cn1nnc(-c2ccc3c(c2)OCO3)n1	.	.	.	83.4	.	.
NS(=O)(=O)c1ccc(NC(=S)NNC(=O)c2ccc(Br)o2)cc1	/	/	/	.	.	/
Cc1cc(N/C=C/C(=O)c2cccs2)ccc1F	.	.	.	64	.	.
CCN(C(=O)CCCCC(=O)N(CC)c1ccccc1)c1ccccc1	/	/	/	.	.	/
CCCN1CCC(NC23CC4CC(CC(C4)C2)C3)CC1	/	/	/	.	.	/
S=C1SCN(Cc2ccccc2)CN1Cc1ccccc1	/	/	/	.	.	/
C/C(CC(=O)Nc1ccc2c(c1)OCO2)=N\NC(=O)c1ccccc1N	.	.	/	59	.	.
